# TRPC6 act: mouse TRPC6 channel activation; HEK293-TRPC6 membrane potential dye fluorescence; hits give high values; B-score at 10 µM; 310,000 compounds, 0.13% hits; AID 2550;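 active means B-score of the integrated fluorescence ratio above library mean plus 3 SD, and starting fluorescence ratio within library mean plus 5 SD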;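 further: higher score means more depolarization so channel activation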
# Target sequence (Q61143 whole entry, looked up): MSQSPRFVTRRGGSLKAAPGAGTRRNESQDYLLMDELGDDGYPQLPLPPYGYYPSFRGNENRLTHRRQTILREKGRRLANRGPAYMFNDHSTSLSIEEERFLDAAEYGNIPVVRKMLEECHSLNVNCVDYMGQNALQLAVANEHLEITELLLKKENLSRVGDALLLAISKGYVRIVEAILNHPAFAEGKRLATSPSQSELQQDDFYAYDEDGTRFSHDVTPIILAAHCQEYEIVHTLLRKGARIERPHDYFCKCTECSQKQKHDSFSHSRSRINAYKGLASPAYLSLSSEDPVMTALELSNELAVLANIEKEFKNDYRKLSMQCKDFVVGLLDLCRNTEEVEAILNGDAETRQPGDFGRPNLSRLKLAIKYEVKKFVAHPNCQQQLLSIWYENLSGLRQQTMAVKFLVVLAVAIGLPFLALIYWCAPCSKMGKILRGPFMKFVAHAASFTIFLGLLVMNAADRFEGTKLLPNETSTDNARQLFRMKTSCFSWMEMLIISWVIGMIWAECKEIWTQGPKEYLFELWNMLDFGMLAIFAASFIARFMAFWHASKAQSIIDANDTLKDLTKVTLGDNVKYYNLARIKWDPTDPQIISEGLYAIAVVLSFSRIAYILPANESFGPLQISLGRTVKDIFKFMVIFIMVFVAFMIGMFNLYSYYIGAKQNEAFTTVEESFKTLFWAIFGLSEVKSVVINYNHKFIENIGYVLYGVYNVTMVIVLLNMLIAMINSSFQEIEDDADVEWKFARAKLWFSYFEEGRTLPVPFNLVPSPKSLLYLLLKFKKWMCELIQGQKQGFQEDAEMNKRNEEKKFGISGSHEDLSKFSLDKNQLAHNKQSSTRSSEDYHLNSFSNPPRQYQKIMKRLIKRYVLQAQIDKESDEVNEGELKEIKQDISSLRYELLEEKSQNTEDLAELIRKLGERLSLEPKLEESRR
# TRPC4 agonist: activators of mouse TRPC4 channel. Q9QUQ5. HEK293 TRPC4beta/mu-opioid, Fluo4 calcium fluorescence; hits give high values. B-score at 10 µM. 310,000 compounds, 0.49% hits;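 active means B-score above 5 SD of library B-scores, and initial fluorescence ratio not above library mean plus 5 SD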;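 further: positive B-score marks a calcium rise read as TRPC4 activation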
#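 system = HEK293 cells stably co-expressing mouse TRPC4beta and mu-opioid receptor | schedule = Fluo4 dye loading 45 min at room temperature, 110 s recording | measure = B-scored integrated calcium fluorescence ratio | signal = Fluo4 calcium-sensitive dye fluorescence, kinetic, 1 Hz baseline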
# TRPC6 inh: inhibitors of mouse TRPC6 channel. Q61143. HEK293-TRPC6, membrane potential dye, ACh-evoked depolarization; hits give low values. B-score at 10 µM. 310,000 compounds, 1.1% hits. AID 2553;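 active means B-score under library mean minus 3 SD, initial fluorescence not abnormally high, positive integrated signal ratio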;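 further: B-score derived from integrated fluorescence ratio over the kinetic read; more negative B-score means stronger inhibition of depolarization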
# TRPC4 potent: allosterically enhances the mouse TRPC4 cation channel | HEK293 TRPC4beta/mu-opioid, DAMGO EC20, Fluo-4 Ca2+ flux; hits give high values | Q9QUQ5 | B-score at 10 µM | AID 2227 | 310,000 compounds, 0.42% hits;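 active means B-score of calcium response area above 5 SD of library B-scores, with initial fluorescence ratio within 5 SD of library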;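 further: B-score of integrated fluorescence ratio over time as area under calcium response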
# TRPC4 block: inhibitors of mouse TRPC4 channel. Q9QUQ5. HEK293 TRPC4beta/mu-opioid, DAMGO-evoked Fluo4 calcium flux; hits give low values. B-score at 10 µM. 300,000 compounds, 0.39% hits. AID 2247;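 active means B-score over 3 SD under the library average, no early fluorescence shift, positive overall ratio signal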
#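 test system = HEK293 cells with stable TRPC4beta plus mu-opioid receptor expression | detection = Fluo4 Ca2+ flux fluorescence | read-out = integrated fluorescence ratio relative to baseline, converted to per-well B score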
# TRPC4 spec 2: second selectivity test of TRPC6 inhibitors: effect on mouse TRPC4 | shares compounds with TRPC6 inh | 920 compounds, 42% hits | HEK293 TRPC4/MOR, membrane potential dye fluorescence; channel activated by saturating DAMGO dose | AID 2776 | inhibition, % at 10 µM;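 active means compounds whose fluorescence signal differed from control wells by over 3 SD, either direction, in both duplicate plates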
# TRPC4 spec: selectivity of TRPC6 inhibitors: effect on mouse TRPC4; activity change, negative = inhibition, % at 10 µM; HEK293 TRPC4/mu-opioid, membrane potential fluorescence; 920 compounds, 61% hits; shares compounds with TRPC6 inh;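 active means rise or fall in signal beyond 3 SD of buffer-only wells in both replicate plates, either sign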;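 further: integrated kinetic ratio of fluorescence range over baseline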
# HEK293 MPD ctr 2-1: parental HEK293 nonspecific activity of TRPC6 inhibitors, second screen; shares compounds with TRPC6 inh; parental HEK293 membrane potential dye fluorescence; maximal acetylcholine challenge after compound addition; signal change vs control, % at 10 µM; 920 compounds, 31% hits;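 active means membrane potential signal moving either way by over 3 SD of the maximum-effect control, in both duplicate plates, meaning non-specific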
# HEK293 MPD ctr-1: parental HEK293 nonspecific activity of TRPC6 inhibitors; 920 compounds, 60% hits; membrane potential signal change, % at 10 µM; parental HEK293 membrane potential dye fluorescence; shares compounds with TRPC6 inh;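 active means membrane potential signal shifting up or down by more than 3 SD of buffer-only wells, on both duplicate plates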
# HEK293 MPD ctr-2: checks TRPC6 modulator effects in parental HEK293 cells; shares compounds with TRPC6 inh; membrane potential dye fluorescence; membrane potential signal change, % at 10 µM; 2,400 compounds, 51% hits; AID 488924;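 active means membrane potential signal moves up or down beyond 5 SD from buffer-only wells, on both duplicate plates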
# HEK293 MPD ctr 2-2: second check of TRPC6 modulator effects in parental HEK293 cells | shares compounds with TRPC6 inh | membrane potential dye fluorescence; after compound, maximal acetylcholine stimulation | inhibition, % at 10 µM | 2,400 compounds, 14% hits | AID 488926;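 active means membrane potential signal drops by more than 5 SD from the mean control signal, in both duplicate plates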;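 further: plate controls were acetylcholine ECmax control wells for no effect and buffer only wells for full effect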
# TRPC4 ctr mod: mouse TRPC4 off-target activity of TRPC6 modulators; shares compounds with TRPC6 inh; HEK293 TRPC4/mu-opioid, membrane potential fluorescence; percent change from control (negative = decrease, positive = increase), % at 10 µM; 2,400 compounds, 69% hits; AID 488927;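 active means membrane potential signal moved up or down beyond 5 SD of buffer control wells, in both duplicate plates, actives on both sides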;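 further: plate controls were assay buffer wells for no effect and DAMGO maximal-effect wells for full effect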
# TRPC4 ctr inh 2: second check of whether TRPC6 modulators also affect mouse TRPC4. shares compounds with TRPC6 inh. HEK293 TRPC4/mu-opioid, membrane potential dye fluorescence; stimulated with maximal-effect DAMGO. inhibition, % at 10 µM. 2,400 compounds, 55% hits. AID 488928;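 active means drop in membrane potential signal beyond 5 SD of the control wells in both duplicate plates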;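 further: TRPC4 counter screen for TRPC6 hits run under conditions tuned for TRPC6 not TRPC4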
# TRPC6 block conf: mouse TRPC6 inhibitor confirmation. HEK293-TRPC6, membrane potential dye, ACh-evoked depolarization. shares compounds with TRPC6 inh. 3,300 compounds, 43% hits. AID 488960. inhibition, % at 10 µM;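 active means fluorescence ratio falls more than 5 SD below the full-stimulation control mean, in both duplicate runs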;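 further: integrated fluorescence ratio of peak minus minimum over baseline after agonist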
# TRPC6 act conf: confirmation of mouse TRPC6 activators; shares compounds with TRPC6 inh; HEK293-TRPC6 membrane potential dye fluorescence, FDSS; activation, % at 10 µM; 2,800 compounds, 11% hits; AID 488961;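 active means ratio signal rise beyond 5 SD above unstimulated control wells' mean, seen in both duplicate runs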;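 further: plate controls were buffer EC0 wells for no effect and acetylcholine ECmax response for full effect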
# * = called active by the depositor; i = inactive; · = no result shown. A selection: hits, their analogues and other compounds. The true share with any hit is near 2.3%.
SMILES,TRPC6 act,TRPC4 agonist,TRPC6 inh,TRPC4 potent,TRPC4 block,HEK293 MPD ctr-2,HEK293 MPD ctr 2-2,TRPC4 ctr mod,TRPC4 ctr inh 2,TRPC6 block conf,TRPC6 act conf,others
CC(C)Cn1c(N)c(C(=O)COC(=O)CC23CC4CC(CC(C4)C2)C3)c(=O)n(C)c1=O,i,i,i,i,i,·,·,·,·,·,·,
Nc1cccc(C(=O)OCC(=O)Nc2cccc3c2C(=O)c2ccccc2C3=O)c1,i,i,i,i,i,·,·,·,·,·,·,
c1ccc(-c2nc3ccccc3[nH]2)nc1,i,i,i,i,i,·,·,·,·,·,·,
Nc1ccc(C(=O)N/N=C2\CCCc3c2[nH]c2ccccc32)cc1,i,i,i,i,i,·,·,·,·,·,·,
CCNS(=O)(=O)c1ccc(OC)c(C(=O)NC2CCCCC2)c1,i,i,i,i,i,·,·,·,·,·,·,
CN1CCN(c2nc(-c3cccnc3)nc3ccccc23)CC1,i,i,-8.1*,i,i,-320%*,69%*,-57%*,66%*,56%*,i,
CCCNc1nc(-c2ccccc2)c(C(=O)OCC)cc1C#N,i,i,i,i,i,·,·,·,·,·,·,
CCOC(=O)N1CCC(c2cc(=O)n3[nH]c(C)c(-c4ccc(F)cc4)c3n2)CC1,16*,i,i,i,i,i,i,i,i,·,196%*,
CC(=O)N1CCN(C2=Nc3cccc4cccc2c34)CC1,i,i,-8.1*,i,i,-226%*,i,-97%*,48%*,57%*,i,
Cc1cnc(NC(=O)CSC(=S)N2CCOCC2)s1,i,i,i,i,i,·,·,·,·,·,·,
Cc1nc2c(cc1C#N)C(=O)c1ccccc1-2,i,i,-5*,i,i,-114%*,i,-22%*,i,i,i,
C(=N\Nc1nc2ccccc2[nH]1)/c1cccc2nccnc12,i,i,i,i,i,·,·,·,·,·,·,
CCOC(=O)c1ccc(NC(=S)N2CCCC(C)C2)cc1 (centres undefined),i,i,-5*,i,i,i,i,i,i,i,i,
CN1CCN(c2ccccc2/C=C2/C(=O)Nc3ccccc32)CC1,i,i,-5*,i,i,120%*,i,46%*,72%*,i,·,
C=CCOc1ccc2c(OC)c3ccoc3nc2c1OC,16*,i,-11*,i,i,i,i,18%*,i,52%*,86%*,
CN1CCN(c2nc(-c3ccccn3)nc3ccccc23)CC1,i,i,-16*,i,i,-428%*,82%*,-70%*,72%*,74%*,i,
Cc1cc2oc3cc(NCCC4CCCN4C)ccc3c(=O)c2cc1C (centres undefined),i,i,-5.9*,i,i,i,84%*,-11%*,76%*,50%*,i,
CC(=O)c1ccc(Nc2cc(C)nc3ccc(C)cc23)cc1,i,i,-9.5*,i,i,·,·,·,·,i,i,TRPC4 spec 2=77%*;TRPC4 spec=-12%*;HEK293 MPD ctr 2-1=14%*;HEK293 MPD ctr-1=-276%*
COc1ccc(CC(=O)Nc2ccc(N(C)C)c3ccccc23)cc1,i,i,i,i,i,·,·,·,·,·,·,
CSc1ccc(CCNS(=O)(=O)c2csc(C(N)=O)c2)cc1,i,i,i,i,i,·,·,·,·,·,·,
CCc1nnc(NC(=O)CSC(=S)N2CCOCC2)s1,i,i,-6.9*,i,i,i,i,i,i,i,i,
CC(=O)c1nnn(-c2nc(N)nc(N(c3ccccc3)c3ccccc3)n2)c1C,i,i,i,i,i,·,·,·,·,·,·,
COc1cccc(C(=O)Nc2ccc3nc(N4CCOCC4)cc(C)c3c2)c1,i,i,-5.9*,i,i,-154%*,i,-26%*,30%*,i,i,
COc1ccccc1-n1c(-c2ccccc2)c[n+]2c1CCc1ccccc1-2,i,i,-9.9*,i,i,92%*,i,20%*,40%*,77%*,i,TRPC4 spec 2=i;TRPC4 spec=1.8%*;HEK293 MPD ctr 2-1=i;HEK293 MPD ctr-1=i
COc1ccc(N2CCc3c(C)nc4c(OC)cc(OC)cc4c32)cc1,i,i,-5.7*,i,i,-173%*,76%*,-24%*,56%*,55%*,i,
Cc1csc(C(=O)O)c1-n1cccc1,i,i,i,i,i,·,·,·,·,·,·,
CN(C)S(=O)(=O)c1ccc(C(=O)Nc2nnc(-c3cccs3)o2)cc1,i,i,i,i,i,·,·,·,·,·,·,
COc1ccc(-c2n[nH]c(=S)nc2-c2ccc(OC)cc2)cc1,i,i,i,i,i,·,·,·,·,·,·,
COc1ccc(CCC(C)NC2C3CC4CC(C3)CC2C4)cc1 (centres undefined),i,i,-8.5*,i,i,·,·,·,·,94%*,·,TRPC4 spec 2=66%*;TRPC4 spec=37%*;HEK293 MPD ctr 2-1=-12%*;HEK293 MPD ctr-1=21%*

# Screens from PubChem BioAssay.
